The values below come from publication PMC6335621 (Chemical Science, 2018).

A short description of series [1]: Stability in the solid state and in CDCl3 solution. In kind it is physicochemical.
The conditions of series [2]: in CHCl3; cited from earlier work.
For a further series, the system named is HepG2. In words: In vitro cytotoxicity. It is filed as cell-based, human. The following applies: read-out: IC50 HepG2; MTT assay, 72 h incubation. Put shortly: (§1)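 Cell lines: HeLa (cervical epithelial carcinoma), HepG2 (hepatocellular carcinoma), MCF-7 (breast carcinoma), HCT-116 (colorectal carcinoma), and HCC827 and NCI-H460 (non-small cell lung carcinoma).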

Another series relates to HCT116. In words: In vitro cytotoxicity. In kind it is cell-based, human. The note with it: read-out: IC50 HCT116; MTT assay, 72 h incubation. The essentials:
as §1
Background: Formazan colour is commonly taken as a measure of viable cells.

In a further series the test system is HCC827. In words: In vitro cytotoxicity. It is filed as cell-based, human. The following applies: read-out: IC50 HCC827; MTT assay, 72 h incubation. Put shortly: as §1
For series [3], the system named is NCI-H460. In words: In vitro cytotoxicity in the dark. It is filed as cell-based, human. The following applies: read-out: IC50 NCI-H460 (dark). Put shortly:
as §1

Series [4] has as its system NCI-H460. In words: Light-induced cytotoxicity assay. In kind it is cell-based, human. The note with it: for PI = IC50(dark)/IC50(light): NCI-H460, phototoxicity index. The essentials: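 NCI-H460 cells were incubated with test compound, then exposed to visible light at 2.8 mW cm–2 for 1 h. […] Phototoxicity index = IC50(dark)/IC50(light).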

In the case of [Ir^III(tmp)(BIMe)Cl] [1b], in series [1], the “Stable in the solid state and in CDCl3 solution for” value (from here on “Stable”) is given as 1 week.
Turning to [Ir^III(F20tpp)(IMe)Cl] [1c], the Decomposes within in series [1] (under ambient conditions) was no more than 1 days.
As for [Ir^III(F20tpp)(BIMe)Cl] [1d], the “Stable” value in series [1] was determined as 1 week.
On to `C1=Cc2nc1c(-c1ccccc1)c1ccc([nH]1)c(-c1ccccc1)c1nc(c(-c3ccccc3)c3ccc([nH]3)c2-c2ccccc2)C=C1` [H2tpp], for which the “Φso (quantum yield of singlet oxygen production)” value in series [2] was 0.55.
For [Ir^III(tmp)(IMe)Cl] [1a], in series [1], the “Stable” value turned out to be 1 week.
On to `N.N.[Cl][Pt][Cl]` [Cisplatin], for which the IC50 – broadly, the concentration needed to halve the response being measured – with HepG2 came to 6.18 ± 0.82 µM; in the series on HCT116 it was 6.94 ± 0.54 µM; with HCC827, 9.61 ± 0.81 µM; in the series with NCI-H460 [3], 3.96 ± 0.48 µM; in the series on NCI-H460 [4] (read-out: IC50 NCI-H460 (light), visible light irradiation 2.8 mW cm^–2 for 1 h) it was 4.61 ± 0.31 µM. Further, the “PI = IC50(dark)/IC50(light)” value with NCI-H460 [4] is on record as 0.86; in the series on NCI-H460 [4] (listed as cisplatin) it was less than 1.
